Bioassay records as filed in PubChem BioAssay.
Most compounds without a hit are left out; they make up all but 1.9% or so of the library.
Neddyl block: inhibitors of cullin neddylation, primary screen, biochemical, TR-FRET, uHTS, NAE and Ubc12; NEDD8-conjugating enzyme Ubc12 (Homo sapiens) + NEDD8-activating enzyme E1 regulatory …; inhibition, % at 25 µM; 360,000 tested, 0.58% active; AID 651699, 2012; in the data active means inhibition above about 36%
SR-BI DiI inh: inhibitors of SR-BI mediated HDL lipid uptake, primary screen, ldlA[mSR-BI] cells, fluorescence, single point. Scavenger receptor class B member 1 (Mus musculus), Q61009. 320,000 tested, 0.96% active. ldlA[mSR-BI] CHO cells, DiI-HDL uptake fluorescence, 3 h. inhibition, % at 12.5 µM. AID 488896, 2010;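 active means mean replicate inhibition of at least 70% and a set share of replicates each scoring 70 or more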;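 further: 0% = median of neutral control wells and 100% = median of positive control wells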
Target sequence (Q61009 whole entry, looked up): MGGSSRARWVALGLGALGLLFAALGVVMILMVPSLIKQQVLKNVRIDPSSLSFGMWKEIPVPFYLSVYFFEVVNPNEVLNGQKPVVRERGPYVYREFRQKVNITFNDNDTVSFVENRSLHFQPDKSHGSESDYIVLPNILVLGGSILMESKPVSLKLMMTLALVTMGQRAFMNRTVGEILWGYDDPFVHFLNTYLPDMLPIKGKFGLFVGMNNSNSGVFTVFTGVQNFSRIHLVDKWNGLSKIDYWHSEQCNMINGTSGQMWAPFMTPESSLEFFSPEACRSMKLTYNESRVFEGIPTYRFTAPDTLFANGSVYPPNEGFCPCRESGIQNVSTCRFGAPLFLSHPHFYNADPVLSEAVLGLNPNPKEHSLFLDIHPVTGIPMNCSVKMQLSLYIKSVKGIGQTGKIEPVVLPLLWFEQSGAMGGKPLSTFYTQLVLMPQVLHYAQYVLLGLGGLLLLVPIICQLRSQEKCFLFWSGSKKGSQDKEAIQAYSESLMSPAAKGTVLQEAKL
UBC13 inh: UBC13 polyubiquitin chain formation inhibitors, primary screen, biochemical, TR-FRET, uHTS. Ubiquitin-conjugating enzyme E2 N (Homo sapiens), P61088. inhibition, % at 20 µM. 330,000 tested, 0.47% active; in the data active means inhibition above about 45%, passing the limit was not always enough
Target sequence (P61088 whole entry, looked up): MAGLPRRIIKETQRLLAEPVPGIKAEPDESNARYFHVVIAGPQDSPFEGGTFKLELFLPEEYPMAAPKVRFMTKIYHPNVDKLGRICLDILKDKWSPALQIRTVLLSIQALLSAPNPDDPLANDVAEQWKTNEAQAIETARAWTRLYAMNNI
SR-BI DiI-HDL act: activators of SR-BI mediated DiI-HDL uptake, primary screen, ldlA[mSR-BI] CHO cells, DiI fluorescence | 3 h; 100 = double the neutral-control signal | activation, % at 12.5 µM | 320,000 tested, 0.096% active;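 active means mean replicate activation of at least 60% and every replicate at or above 60%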;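 further: 0% = median plate neutral-control signal and 100% = twice that signal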
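Assay system: LDL receptor-deficient CHO ldlA cells overexpressing murine SR-BI / Medium: BSA-supplemented, HEPES-buffered Ham's F12, pH 7.4 / Probe or stimulus: DiI-labelled HDL at 10 µg/mL final / Timing: compound with DiI-HDL co-incubation, 3 h at 37 °C / Technique: bottom-read cell fluorescence after medium removal, ex 550/em 595 nm / Measure: HDL uptake via cellular fluorescence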
* marks the source's active call; other numbers are inactive results; · = no result shown.

SMILES | Neddyl block | SR-BI DiI inh | UBC13 inh | SR-BI DiI-HDL act
COc1ccccc1NS(=O)(=O)c1cccc(C(=O)N/N=C/c2cn(-c3ccccc3)nc2-c2ccccc2)c1 | 38.3* | 36.7 | -1.5 | -36.7
Cc1ccc(-c2c(C#N)c(N)nc3c2CCCCC3)o1 | 41.0* | 6.8 | 19.3 | -6.8
C/C(=N\NC(=O)c1ccc(CN2CCOCC2)cc1)c1cccc([N+](=O)[O-])c1 | -27.2 | 37.1 | 1.1 | -37.1
NNC(=O)c1cc2c(N3CCC(Cc4ccccc4)CC3)ncnc2s1 | 1.3 | 79.9* | -4.3 | -79.9
COc1ccc(-c2cnc3c(-c4ccc(F)cc4)cnn3c2N)cc1 | · | 95.3* | 12.2 | -95.3
Cc1ccc(C(=O)Nc2ccc(N3CCN(C(=O)c4ccco4)CC3)cc2)c(Cl)c1 | 0.2 | 84.6* | 4.2 | -84.6
Cc1ccc(N=Cc2cc(Cl)cc(Cl)c2O)nc1 | 29.1 | -25.2 | 5.3 | 25.2
COc1cccc(NC(=O)CN(C)C(=O)COc2ccccc2Cc2ccccc2)c1 | 3.0 | -13.5 | 6.2 | 13.5
CCSc1nnc(NC(=O)CCN2C(=O)C3CCCCC3C2=O)s1 (stereo not given) | 0.6 | -1.0 | -14.4 | 1.0
Cc1[nH]n(C(N)=S)c(=O)c1N=Nc1cccc([N+](=O)[O-])c1C | -27.6 | -14.2 | -10.9 | 14.2
CCCS(=O)(=O)NC(=O)C1(C)CCCN(C(=O)c2ccc3ccccc3c2)C1 (stereo not given) | -10.9 | · | · | ·
CCOC(=O)c1c(NC(=S)NC)sc2c1CC(C)(C)SC2 | -51.1 | 17.7 | -14.2 | -17.7
CCOC(=O)N1CCN(C(=S)NC(=O)c2cncc(Br)c2)CC1 | 0.9 | -68.6 | 25.3 | 68.6*
O=c1c2ccccc2nnn1-c1ccccc1 | -15.0 | -356.3 | · | 356.3*
COc1cc(NC(=O)C2(C)CCCN2C(=O)C(C)C)cc(OC)c1OC (stereo not given) | -9.7 | · | · | ·
CCOC(=O)C1CCCN(C(=O)c2ccc(CNc3c(N4CCC(C)CC4)c(=O)c3=O)cc2)C1 (stereo not given) | -4.2 | -6.6 | 0.1 | 5.7
Cc1nc2c(OCc3cc(Cl)cc(Cl)c3)cccn2c1N(C)C(=O)CCC1CCCC1 | 8.0 | · | · | ·
Cc1csc(=O)n1CC(=O)OCC(=O)Nc1ccc(F)c(F)c1F | -10.1 | · | · | ·
CCCc1c(C(=O)N/N=C/c2ccccc2OCc2ccc(F)cc2)nnn1-c1nonc1N | 9.6 | 84.7* | -17.2 | -84.7
Cc1cc(=O)n2[nH]c(-c3ccc(C(C)(C)C)cc3)cc2n1 | 34.1 | -2.9 | 6.1 | 2.9
Cc1ccc(-c2cnc(C(O)c3ccc(Cl)cc3C)[nH]2)cc1 (stereo not given) | 4.3 | · | · | ·
c1ccc(CNc2nc(NCc3ccccc3)c3sccc3n2)cc1 | -4.3 | · | · | ·
Cc1ccc(C(C[N+](=O)[O-])c2c(-c3ccccc3O)[nH][nH]c2=O)cc1 (stereo not given) | 40.5* | -11.3 | -6.8 | 11.3
Cc1cc(O)ccc1-c1cc(C(=O)NCc2ccc(F)cc2)[nH]n1 | 8.1 | · | · | ·
COc1ccc(OC)c(Nc2nc(-c3sc(NC(=O)C(C)(C)C)nc3C)cs2)c1 | -15.0 | 81.5* | -1.7 | -81.5
SMILES | Neddyl block | SR-BI DiI inh | UBC13 inh | SR-BI DiI-HDL act
COc1ccc(Nc2cc(C)nc3ccc(OC)cc23)cc1 | -22.2 | 12.3 | -3.4 | -12.3
NS(=O)(=O)c1cccc(NC(=O)COC(=O)Cc2ccc(S(=O)(=O)N3CCOCC3)s2)c1 | -3.0 | -16.3 | · | 16.3
CCN(CC)C(=O)C1=C(C)N(Cc2ccccc2)C(=O)C(CC(=O)NCc2cccc3ccccc23)C1 (stereo not given) | 3.1 | · | · | ·
CCc1nc2ccc(C(=O)NCCCN3CCCC3=O)cn2c1N(C)C(=O)C1CCCCC1 | 4.4 | · | · | ·
Cc1cc(NC(=O)c2ccc3nc(-c4ccccc4)c(-c4ccccc4)nc3c2)no1 | -133.9 | 80.2* | 9.0 | -80.2
O=C(Nc1ccccc1)c1sc2cc(C(F)(F)F)cnc2c1-c1cccs1 | -123.3 | 71.2* | 19.9 | -71.2
CS(=O)(=O)c1ncc(Cl)c(C(=O)Nc2ccc3ccccc3c2)n1 | -9.2 | 92.9* | · | -92.9
CC(=O)Nc1ccc(NC(=O)c2cc(-c3ccccc3)nc3ccccc23)cc1 | 30.9 | 75.2* | 1.1 | -75.2
Cc1[nH]n(-c2ccccc2)c(=O)c1N=Nc1c(O)cc(S(=O)(=O)N(C)C)c2ccccc12 | -87.0 | 136.1* | -85.5 | -136.1
Cn1c(C(=O)N2CCN(Cc3ccc4c(c3)OCO4)CC2)cc2c(=O)n(C)c3ccccc3c21 | 8.1 | 76.1* | 7.7 | -76.1
COc1cccc(NC(=O)c2ccnc(N3CCC(C(=O)NCc4ccccc4OC)CC3)c2)c1 | -77.0 | 87.5* | 2.7 | -87.5
OC(c1ccc(F)cc1)c1nc(-c2ccc(Cl)cc2)cs1 (stereo not given) | -10.9 | · | · | ·
O=C(N/N=C/C=C/c1ccccc1)C1CC1c1ccccc1 (stereo not given) | -15.3 | 3.8 | -2.7 | -3.8
O/N=C/c1ccc2ccccc2n1 | -7.7 | -81.6 | 0.9 | 81.6*
COc1ccccc1NC(=O)Nc1nc(CC(=O)Nc2ccc(N(C)C)cc2)cs1 | 4.5 | 90.7* | 4.4 | -90.7
Cc1cc(Br)c2c(c1)[C@](O)(c1cn(C)c3ccccc13)C(=O)N2C | 6.9 | · | · | ·
Cc1ccc(NC(=O)C(C)OC(=O)CCN=C2NS(=O)(=O)c3ccccc32)cc1 (stereo not given) | 6.5 | 4.2 | 3.1 | -4.2
COc1ccc(-c2cc(C(=O)N3CCN(c4ncccn4)CC3)c3ccccc3n2)cc1OC | 51.4* | 29.2 | -4.7 | -29.2
COc1ccc(NS(=O)(=O)c2cccc(C(=O)NNC(=O)c3ccccc3O)c2)cc1 | 17.1 | 72.3* | -4.7 | -72.3
O=C(OCC(=O)N1CCN(c2ccccc2)CC1)c1cc(F)c(F)cc1Cl | 0.3 | · | · | ·
CC(C)NC(=O)c1sc2nc3c(c(-c4cccs4)c2c1N)CN(C)CC3 | -5.9 | -3.4 | -70.3 | 3.4
CCCNC(=O)c1ccc(N2CCC3(CC2)CC(c2ccccc2)=NO3)c(NC(=O)Cc2ccc(F)cc2)c1 | -9.7 | 21.0 | -0.8 | -21.0
CCOC(=O)C1=C(Nc2ccccc2)CC(C)(O)C(C(=O)OCC)C1c1ccccc1 (stereo not given) | 4.0 | -64.2 | 10.2 | 64.2*
Cc1ccc(C(CC(N)=O)c2ccco2)cc1 (stereo not given) | 4.3 | -71.3 | 13.3 | 71.3*
CC(=O)Nc1ccc(/C(C)=N/Nc2nc(Nc3ccccc3)nc(N3CCOCC3)n2)cc1 | 1.4 | 84.5* | -12.2 | -84.5
SMILES | Neddyl block | SR-BI DiI inh | UBC13 inh | SR-BI DiI-HDL act
COc1ccc(NC(=O)c2cc(C3CCCCN3S(=O)(=O)c3c(C)noc3C)on2)c(C)c1 (stereo not given) | 3.3 | · | · | ·
C=CCNC(=S)N/N=C/c1ccc(-c2ccc(Cl)cc2Cl)o1 | · | 70.7* | 19.3 | -70.7
Cc1ccc(C(=O)Nc2cccc(C(F)(F)F)c2)cc1NC(=O)c1c[nH]c2cc(C(F)(F)F)ccc2c1=O | -104.2 | -28.3 | -25.0 | 28.3
O=C(/C=C/c1ccc(F)cc1)NC(=S)NNC(=O)c1cnccn1 | 65.1* | 12.8 | -18.2 | -12.7
O=c1c2cc3c(cc2[nH]c(=S)n1C1CCN(Cc2ccccc2)CC1)OCO3 | -8.5 | -22.2 | 0.1 | 22.2
CCC[C@@H](CN[C@@H](CNC)C(C)C)NCCCCc1ccccc1 | -29.2 | -7.8 | 6.1 | 7.8
